From ChEMBL document CHEMBL4145474, “Discovery of novel piperonyl derivatives as diapophytoene desaturase inhibitors for the treatment of methicillin-, vancomycin- and linezolid-resistant Staphylococcus aureus infections” (Eur J Med Chem, 2018) come the findings set out here.

The source made the active and inactive calls. No cut-off for these calls is given here.

The test system of assay [1] is Staphylococcus aureus. In words: Growth inhibition of methicillin-resistant Staphylococcus aureus USA400 MW2 at 0.2 mM incubated for overnight. Type of assay: functional, organism-based. In a few lines:
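Overnight cultures washed in PBS and diluted in TSB to OD600 ~1.0. Inoculated to a final OD600 of about 0.05 into TSB containing compound (0.2 or 0.05 mM, from a 20 mM DMSO stock) or DMSO growth control, overlaid with paraffin wax. OD600 read every 30 min during overnight incubation at 37 °C.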

For assay [2], the target named is T1, 4,4'-diapophytoene desaturase (4,4'-diaponeurosporene-forming) (Staphylococcus aureus (strain Newman)) (UniProt O07855).
T1 sequence (whole entry): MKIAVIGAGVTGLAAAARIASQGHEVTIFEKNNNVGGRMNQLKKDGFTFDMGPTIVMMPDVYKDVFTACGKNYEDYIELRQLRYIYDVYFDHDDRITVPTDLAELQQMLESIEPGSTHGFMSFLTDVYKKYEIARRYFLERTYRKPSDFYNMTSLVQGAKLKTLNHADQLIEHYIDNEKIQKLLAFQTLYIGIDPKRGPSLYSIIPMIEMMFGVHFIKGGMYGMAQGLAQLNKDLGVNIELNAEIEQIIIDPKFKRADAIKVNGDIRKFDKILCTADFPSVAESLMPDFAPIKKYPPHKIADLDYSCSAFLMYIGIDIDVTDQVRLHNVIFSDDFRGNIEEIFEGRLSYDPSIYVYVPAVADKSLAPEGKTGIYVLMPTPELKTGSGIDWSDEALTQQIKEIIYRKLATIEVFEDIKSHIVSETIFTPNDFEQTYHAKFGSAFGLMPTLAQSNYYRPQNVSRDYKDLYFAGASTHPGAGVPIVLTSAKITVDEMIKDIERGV
The experiment in a line: Inhibition of CrtN in wild type Staphylococcus aureus Newman assessed as decrease in bacterial survival after 6 hrs by human whole blood killing assay relative to control. Conditions: Staphylococcus aureus subsp. aureus str. Newman. In a few lines: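 Tubes were incubated 6 h at 37 °C, then serial dilutions were plated on TSA to count surviving CFU. Two independent experiments, compared against vehicle.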

The target of assay [3] is T1, 4,4'-diapophytoene desaturase (4,4'-diaponeurosporene-forming) (Staphylococcus aureus (strain Newman)). The experiment in a line: Inhibition of Staphylococcus aureus Newman 6His-tagged CrtN expressed in Escherichia coli BL21(DE3) assessed as 4,4'-diapophytoene accumulation by UV-HPLC analysis. Conditions: Staphylococcus aureus subsp. aureus str. Newman. In a few lines: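 Substrate was E. coli-derived diapophytoene emulsified with phosphatidylcholine in 0.02 M HEPES pH 7.5. Run anaerobically (glucose oxidase 20 U/mL, catalase 20000 U/mL, glucose 2 mM final) overnight at 37 °C, stopped with methanol. Triplicate; diapophytoene monitored by HPLC at 286 nm.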

Assay [4] concerns Staphylococcus aureus. In words: Inhibition of pigmentation in methicillin-resistant Staphylococcus aureus USA300 LAC after 48 hrs by spectrophotometric method. Type of assay: functional, organism-based. In a few lines: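 Bacteria grown in 4 mL TSB for 48 h at 37 °C with compound serially diluted from DMSO, in duplicate; DMSO vehicle control and non-pigmented CrtN mutant as reference. Cells from 3 mL of culture washed twice with 0.01 M PBS and pigment extracted into methanol. Absorbance read at 450 nm; IC50 fitted from the concentration series.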

The subject of assay [5] is Staphylococcus aureus. The experiment in a line: Antibacterial activity against wild type Staphylococcus aureus Newman infected in BALB/c mouse assessed as decrease in bacterial survival in mouse kidney at 0.1 to 0.4 mg, ip bid administered 4.5 days before 24 hrs bacterial infection measured after 90 hrs. The class given is functional, organism-based. In a few lines:
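Female BALB/c mice, 6-8 weeks old, infected retro-orbitally with 2.2 × 10⁷ CFU S. aureus Newman. Intraperitoneal dosing in 12 intervals: pre-treatment groups received a total of 50 or 200 mg/kg starting before infection; post-treatment groups received a total of 39 or 156 mg/kg starting 6 h after infection. Vehicle was ddH₂O. At 90 h post-infection, liver or kidney was homogenized in PBS/0.01% Triton X-100 and plated on TSA for CFU.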

Assay [6] deals with Staphylococcus aureus. The experiment in a line: Antibacterial activity against vancomycin-intermediate methicillin-resistant Staphylococcus aureus Mu50 infected in BALB/c mouse assessed as decrease in bacterial survival in mouse liver at 0.1 to 0.4 mg, ip bid administered 4.5 days after 6 hrs bacterial infection measured after 90 hrs. Type of assay: functional, organism-based. In a few lines: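 6–8-week-old female BALB/c mice (SPF) dosed intraperitoneally twice daily over 4.5 d at 0.1 or 0.4 mg/bid. Pre-treatment started before infection; post-treatment started 6 h after infection. Vancomycin and linezolid controls given as pre-treatment at 0.4 mg/bid. Retro-orbital inoculation: Mu50 1.1 × 10⁹ CFU, NRS271 1.8 × 10⁸ CFU. Kidneys and livers homogenised in PBS/0.01% Triton X-100 and plated on TSA for CFU.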

Assay [7] deals with T1, 4,4'-diapophytoene desaturase (4,4'-diaponeurosporene-forming) (Staphylococcus aureus (strain Newman)). The experiment in a line: Inhibition of CrtN in methicillin-resistant Staphylococcus aureus USA300 LAC assessed as bacterial survival after 6 hrs by human whole blood assay (reference value: 14.33%). In a few lines:
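Overnight cultures spun, resuspended in sterile PBS at 1 × 10⁷ CFU/mL, then mixed 1:10 with fresh whole blood from healthy human volunteers (final 1 × 10⁶ CFU/mL). Incubated 6 h at 37 °C; surviving CFU counted by plating dilutions on TSA. Two independent experiments.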

The test system of assay [8] is Staphylococcus aureus. The experiment in a line: Antibacterial activity against methicillin-resistant Staphylococcus aureus USA300 LAC assessed as decrease in bacterial survival at 1 uM after 24 hrs by H2O2 killing assay. Type of assay: functional, organism-based.

For `CN(C/C=C/C=C/c1ccc(C(F)(F)F)cc1F)Cc1ccc2c(c1)OCO2.Cl`, the “growth inhibition (GI)” value with Staphylococcus aureus [1] was “inactive”. Moreover, the fold change (FC) in assay [2] turned out to be 10.9. For the same molecule, in assay [3], the inhibition entry was “Active”. In addition, in the assay on Staphylococcus aureus [4], the midpoint of inhibition, the IC50, lay at 12.9 nM. For the same molecule, the outcome in the assay with Staphylococcus aureus [5] and in the assay on Staphylococcus aureus [6] was Active. Also, in assay [7], the Survival was 1.57%. Moreover, the result with Staphylococcus aureus [8] was inactive.
